ChEMBL document CHEMBL4477193, “The Natural Product Essramycin and Three of Its Isomers Are Devoid of Antibacterial Activity” (J Nat Prod, 2016)
Calls of active or inactive are those of the source.

How the values were obtained:
Format in all cases: functional, organism-based
Klebsiella pneumoniae = assay: Antibacterial activity against Klebsiella pneumoniae ATCC 700603 up to 128 ug/ml after 16 to 20 hrs by broth microdilution assay
Summary of the method: (§1)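 MIC testing across a concentration series whose top concentration was 128 μg/mL. The E. faecium strain is NCTC 7171 (ATCC 19734). The testing method follows an earlier report.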

Acinetobacter baumannii = assay: Antibacterial activity against Acinetobacter baumannii ATCC 17961 up to 128 ug/ml after 16 to 20 hrs by broth microdilution assay; summary of the method: as §1
Pseudomonas aeruginosa = assay: Antibacterial activity against Pseudomonas aeruginosa ATCC 27853 up to 128 ug/ml after 16 to 20 hrs by broth microdilution assay; summary of the method: as §1
Klebsiella aerogenes = assay: Antibacterial activity against Enterobacter aerogenes ATCC 35029 up to 128 ug/ml after 16 to 20 hrs by broth microdilution assay; summary of the method: as §1
Escherichia coli = assay: Antibacterial activity against Escherichia coli ATCC 25922 up to 128 ug/ml after 16 to 20 hrs by broth microdilution assay; summary of the method: as §1
Enterococcus faecium = assay: Antibacterial activity against Enterococcus faecium ATCC 19734 up to 128 ug/ml after 16 to 20 hrs by broth microdilution assay; summary of the method: as §1
Staphylococcus aureus = assay: Antibacterial activity against Staphylococcus aureus ATCC 29213 up to 128 ug/ml after 16 to 20 hrs by broth microdilution assay; summary of the method: as §1

Measured: Activity

Cc1cc(=O)[nH]c2nc(CC(=O)c3ccccc3)nn12
inactive: all assays above

Cc1cc(=O)[nH]c2nnc(CC(=O)c3ccccc3)n12
inactive: all assays above

Cc1cc(=O)n2nc(CC(=O)c3ccccc3)nc2[nH]1
inactive: all assays above

Cc1cc(=O)n2c(CC(=O)c3ccccc3)nnc2[nH]1
inactive: all assays above
